The text below walks through data of paper PMC11047177 (ESMO Open, 2024).

In series [1] the test system is non-small-cell lung cancer (NSCLC) cells. Conditions: in vitro; cited from earlier work.
Another series has as its target PRMT5 (Homo sapiens, UniProt O14744). In words: Plasma SDMA pharmacodynamics by LC/MS. In kind it is in vivo. Summed up: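 Plasma SDMA, a catabolic product of PRMT5 activity, was measured by LC/MS during oral test-compound dosing. Part 1 samples: pre-dose, 2 and 6 h on C1D1; 12 h C1D1 or pre-dose C1D2; pre-dose C1D8; pre-dose, 2 and 6 h on C1D15; pre-dose C1D22, C2D1 and C3D1. Part 2 samples: pre-dose C1D1, C1D8, C1D15, C1D22, C2D1, C3D1 and end of treatment.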

Series [2] deals with SW1990 and A427 xenograft. In words: Preclinical mouse xenograft models. The series is classed as in vivo. Conditions: corresponding to a 70% (or greater) inhibition of plasma SDMA; data not shown.
Series [3] is described as follows: Plasma PF-06939999 pharmacokinetics, noncompartmental. In kind it is in vivo, human. Summed up:
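Test compound given orally on an empty stomach. Part 1 had intensive plasma sampling on cycle 1 day 1 and day 15; part 2 had sparse sampling. Plasma was assayed by a validated method with LLOQ 0.250 ng/ml; values below LLOQ were set to zero for summaries. Noncompartmental analysis was done within a dosing interval. Rac was based on AUCτ. Parameters were summarised by dose, cycle and day as geometric means.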

In series [4] the test system is selected locally advanced or metastatic solid tumors. In words: Tumor response by RECIST v1.1. The series is classed as in vivo, human. Conditions: for Duration of response (DoR): part 1.

Entries after “also recorded” stand apart in the source; their conditions may differ.

Chain of PRMT5 (O14744 whole entry): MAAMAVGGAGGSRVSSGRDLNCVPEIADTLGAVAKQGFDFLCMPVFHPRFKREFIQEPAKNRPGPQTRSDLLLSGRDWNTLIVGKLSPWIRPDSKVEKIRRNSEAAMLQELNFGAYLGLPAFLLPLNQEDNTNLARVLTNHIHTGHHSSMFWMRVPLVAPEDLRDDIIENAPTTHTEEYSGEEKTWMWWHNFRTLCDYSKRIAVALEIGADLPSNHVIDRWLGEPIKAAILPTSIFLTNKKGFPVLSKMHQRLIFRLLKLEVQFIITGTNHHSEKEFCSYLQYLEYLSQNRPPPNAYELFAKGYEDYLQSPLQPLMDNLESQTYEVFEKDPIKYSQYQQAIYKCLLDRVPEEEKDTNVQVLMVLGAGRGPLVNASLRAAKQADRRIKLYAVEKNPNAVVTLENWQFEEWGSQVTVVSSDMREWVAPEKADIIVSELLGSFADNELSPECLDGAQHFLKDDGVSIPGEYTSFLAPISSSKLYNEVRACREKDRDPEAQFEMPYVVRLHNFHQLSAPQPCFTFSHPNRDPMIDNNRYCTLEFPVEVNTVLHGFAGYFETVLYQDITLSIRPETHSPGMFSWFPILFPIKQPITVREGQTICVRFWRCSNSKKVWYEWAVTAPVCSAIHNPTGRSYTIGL
Chain of PRMT5 (Q9BQA1 whole entry partner): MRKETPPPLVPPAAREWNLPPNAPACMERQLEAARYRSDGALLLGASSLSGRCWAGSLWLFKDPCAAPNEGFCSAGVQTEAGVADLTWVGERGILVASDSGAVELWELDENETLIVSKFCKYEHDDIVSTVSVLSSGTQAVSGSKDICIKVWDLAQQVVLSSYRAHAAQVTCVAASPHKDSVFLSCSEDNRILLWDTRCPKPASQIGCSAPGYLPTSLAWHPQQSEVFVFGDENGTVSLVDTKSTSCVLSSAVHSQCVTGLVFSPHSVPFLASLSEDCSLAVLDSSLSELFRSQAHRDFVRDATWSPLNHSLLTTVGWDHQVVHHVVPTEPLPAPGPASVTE

Take `Cc1ncnc2c1ccn2[C@@H]1C[C@H](Oc2cc(C(F)F)c(F)c3c2CNCC3)[C@@H](O)[C@H]1O` [PF-06939999]: in series [1], the Anti-proliferative activity result is reported as “demonstrated anti-proliferative activity”. Further, the “Plasma SDMA inhibition” value is given as around 60% on PRMT5 (14-28 days post-dose, 0.5 mg q.d. or b.i.d.) and “around 80%” at PRMT5 (RP2D, 6 mg q.d.). In addition, the Tumor growth inhibition in series [2] is listed as around 100%. Also, the “Dose dependence of exposure (AUCτ and Cmax)” value in series [3] (0.5 mg q.d. to 6 mg b.i.d.) is “exposure increased with dose; also recorded: increased in a dose-dependent manner”. For the same compound, the “Variability of AUCτ” value in series [3] (RP2D, 6 mg q.d.) was 38%. Besides, the “Variability of Cmax” value in series [3] (RP2D, 6 mg q.d.) was 26%. Further, the “Time to steady-state PK” value in series [3] (b.i.d. and q.d. regimens) is at most 15 days. In series [3] (indicated by Rac after b.i.d. dosing), this compound showed an Effective half-life above 24 h. Also, the Objective response rate in series [4] (part 1 + part 2, 3/54 patients) is reported as 6%. The Stable disease in series [4] (part 1 + part 2, 19 patients, response-assessable population (44 patients)) turned out to be 43.2%. For the same compound, the “Confirmed PRs” value in series [4] (part 1, 28 patients treated, two patients (HNSCC 2 mg b.i.d., NSCLC 4 mg b.i.d.)) stood at 7%. Further, the “Duration of response (DoR)” value in series [4] (confirmed responder with HNSCC, 2 mg b.i.d.) worked out at 4 months; in series [4] (confirmed responder with NSCLC, 4 mg b.i.d.) it was 5 months. In series [4] (part 2, 26 patients, 6 mg q.d., 8 patients), this compound came in with a Progressive disease of 31%. For the same compound, in series [4] (part 2, 26 patients, 6 mg q.d., 11 patients), the Disease control turned out to be 42%. Moreover, the “Confirmed PR” value in series [4] (part 2, 26 patients, 6 mg q.d., one patient with NSCLC) turned out to be 4%.
